Compound activity (PubChem BioAssay)
This is a sample that favours compounds with a hit; in the whole collection about 9.4% have one here.
Beta cell apopt: blocks beta cell apoptosis. INS-1E cytokine-induced death, ATP luminescence, 48 h; percent of positive-control rescue, neutral wells zero. protection from apoptosis, % (concentration not given with the values). 300,000 compounds, 0.8% hits;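 active means Every replicate reaches about 75%, or at least half do and their mean reaches it too, limit read from the data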;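 further: 0% = cytokine-treated negative control wells and 100% = positive control rescue; higher means more ATP so stronger rescue from cytokine killing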
Mdm2 MdmX PPI: human Mdm2/MdmX binding inhibition | O15151+Q00987 | SaOS-2 split-luciferase Mdm2/MdmX complementation, luminescence | inhibition, % at 8 µM | 330,000 compounds, 3% hits;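 active means inhibition of at least 50% at 8 µM in the primary screen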
Target sequence (O15151 whole entry, looked up): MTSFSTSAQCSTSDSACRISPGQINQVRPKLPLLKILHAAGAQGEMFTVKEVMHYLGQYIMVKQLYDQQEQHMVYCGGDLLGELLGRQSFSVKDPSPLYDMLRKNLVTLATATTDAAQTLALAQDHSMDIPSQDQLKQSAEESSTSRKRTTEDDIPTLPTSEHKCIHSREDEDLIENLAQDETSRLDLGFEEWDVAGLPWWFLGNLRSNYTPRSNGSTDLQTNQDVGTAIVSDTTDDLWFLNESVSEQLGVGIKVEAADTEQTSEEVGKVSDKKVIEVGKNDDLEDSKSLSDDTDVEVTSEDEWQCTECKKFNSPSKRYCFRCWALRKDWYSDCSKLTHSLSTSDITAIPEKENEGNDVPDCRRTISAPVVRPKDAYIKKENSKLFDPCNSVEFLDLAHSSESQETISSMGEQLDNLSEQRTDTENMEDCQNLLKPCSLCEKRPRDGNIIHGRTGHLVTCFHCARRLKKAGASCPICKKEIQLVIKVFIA
Target sequence (Q00987 whole entry, looked up): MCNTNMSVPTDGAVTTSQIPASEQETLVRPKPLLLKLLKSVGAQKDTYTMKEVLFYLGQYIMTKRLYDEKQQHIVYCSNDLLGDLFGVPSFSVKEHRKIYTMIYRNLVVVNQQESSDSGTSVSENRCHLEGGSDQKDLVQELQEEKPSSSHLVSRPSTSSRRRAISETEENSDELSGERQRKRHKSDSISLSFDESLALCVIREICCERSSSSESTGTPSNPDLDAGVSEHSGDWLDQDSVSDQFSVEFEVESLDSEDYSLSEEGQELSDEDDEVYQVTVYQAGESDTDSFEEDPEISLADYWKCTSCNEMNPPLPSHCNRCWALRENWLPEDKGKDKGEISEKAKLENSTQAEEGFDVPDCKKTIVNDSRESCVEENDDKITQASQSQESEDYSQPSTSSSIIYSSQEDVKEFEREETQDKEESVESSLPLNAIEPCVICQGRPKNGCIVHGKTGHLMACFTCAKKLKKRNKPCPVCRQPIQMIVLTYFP
T cruzi repl: T. cruzi replication inhibition | T. cruzi beta-gal in NIH3T3, luminescence, 90 h | inhibition, % (concentration not given with the values) | 300,000 compounds, 1.4% hits;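 active means mean inhibition across valid replicates above about 55%, limit read from the data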;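 further: signal also drops with host cell toxicity which is not excluded here; 0% = plate median of DMSO wells and 100% = zero luminescence signal; higher percent means less beta-gal luminescence so fewer parasites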
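Test system: β-gal T. cruzi (Tulahuen C4) inside NIH/3T3 cells / Quantity: 5,000 cells/well / Measured by: luminescence from GalScreen with 0.05% NP40, read after 60 min / Medium: DMEM plus 2% FBS / Measure: parasite load inhibition, % / Reagent: Tulahuen C4 trypomastigotes, 5000/well / Schedule: co-culture of at least 90 h after 3 h attachment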
SKKanGAS inh: SKKanGAS growth inhibition; inhibition, % at 7.5 µM; 300,000 compounds, 1.3% hits; AID 1662; S. pyogenes SKKanGAS, kanamycin growth, BacTiter-Glo, 6 h;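 active means mean replicate score, as percent of positive control median, at least 50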;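 further: strain carries kanamycin resistance gene driven by streptokinase promoter and grows in 40 µg/ml kanamycin; loss of luminescence reflects streptokinase promoter inhibition or plain growth inhibition; 0% = median of DMSO wells and 100% = positive control at its reference dose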
Lmaj promast: Leishmania major promastigote growth inhibition; 200,000 compounds, 9% hits; Leishmania major promastigotes, resazurin fluorescence viability; inhibition, % at 10 µM; AID 1063; in the data active means inhibition above about 50%;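 further: promastigotes grown with compound for 44 hours at 28 °C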
CSC inhib: cancer stem cell inhibition. AID 2717. 300,000 compounds, 1.1% hits. cancer stem cell-like cells viability, luminescence. inhibition, % at 7.5 µM; in the data active means inhibition above about 75%; tested in HMLE shEcad cells
* hit, by the source's call; · = no result shown.

SMILES | Beta cell apopt | Mdm2 MdmX PPI | T cruzi repl | SKKanGAS inh | Lmaj promast | CSC inhib
CCN(CC)c1ccc(C=C2C(=O)N(C)C(=S)N(C)C2=O)o1 | 4 | -18 | 8 | -1 | 72* | 3
Cc1cccc(-n2c(O)c(C)c(=O)[nH]c2=S)c1 | · | · | -25 | -12 | -8 | ·
COc1ccc(OCC(=O)N2CCN(Cc3ccc4c(c3)OCO4)CC2)cc1 | -2 | -13 | 6 | -3 | 64* | -11
Fc1ccc(Cn2nnnc2C(c2ccc(Cl)cc2)N2CC=C(c3ccc(F)cc3)CC2)cc1 (stereo unspecified) | -1 | -7 | 69* | -8 | 99* | 9
Clc1cccc(Cl)c1CN1CCN(c2ccccc2)CC1 | 0 | -15 | 12 | -6 | 1 | 8
CC(=O)c1cn(Cc2ccccc2C#N)c2ccccc12 | · | -4 | 18 | -1 | -3 | ·
O=c1[nH]c(=O)n(C2CCCCCC2)c(O)c1C=NC1CCN(Cc2ccccc2)CC1 | 2 | 22 | 65* | -2 | 89* | 0
O=C(c1ccc(Cl)cc1)C1CCCN(C2CCSCC2)C1 (stereo unspecified) | -4 | 3 | 25 | 7 | 91* | 42
Oc1c(Br)cc(Br)cc1CN1CCN(Cc2ccccc2)CC1 | 3 | 8 | -1 | 1 | 73* | 19
O=C1/C(=C/c2ccc3c(c2)OCO3)N2CCC1CC2 | -1 | 0 | 2 | -2 | -2 | 12
FC(F)(F)c1ccc(CNCCc2ccc3c(c2)OCO3)cc1 | -9 | 8 | 55* | -9 | · | 41
CC/C(=N\NC(=O)Nc1ccccc1)c1c(O)n(Cc2ccccc2)c(=O)[nH]c1=O | 0 | 15 | -3 | -8 | · | -5
O=C(N/N=C/c1c(O)n(CCc2ccc(F)cc2)c(=O)[nH]c1=O)c1ccccc1 | -4 | 16 | -11 | 44 | · | -3
CCCCn1c(NC(=O)c2ccco2)c(C(=O)OCC)c2nc3ccccc3nc21 | -18 | 14 | 37 | 15 | 76* | 11
C=CCSc1nc2c(c(-c3ccsc3)c1C#N)CN(C)CC2 | 1 | 6 | 38 | 17 | · | 0
COc1cc(C(c2c(C)[nH]n(-c3ccccc3)c2=O)c2c(C)[nH]n(-c3ccccc3)c2=O)cc(OC)c1OC | 2 | -11 | -8 | -3 | 95* | -10
Cc1nn(Cc2ccccc2)c(C)c1C(=O)NC1CCCc2ccccc21 (stereo unspecified) | 4 | 13 | -1 | 3 | 1 | 5
CN1C(=O)N(C)C(=O)C2(Cc3c(nc4ccccn4c3=O)N3CCc4ccccc4C32)C1=O (stereo unspecified) | 0 | -36 | 8 | 0 | 70* | -13
Cn1c(O)c(C=NCCN2CCNCC2)c(=O)[nH]c1=O | -4 | -11 | 6 | -7 | · | -20
CC(C)[C@@]1(NC(=O)[C@@H]2C=C3c4cccc5[nH]cc(c45)C[C@H]3N(C)C2)O[C@@]2(O)[C@@H]3CCCN3C(=O)[C@H](Cc3ccccc3)N2C1=O | · | · | · | · | 22 | ·
CC1CCN2c3nc4ccccn4c(=O)c3CC3(C(=O)N(C)C(=O)N(C)C3=O)C2C1 (stereo unspecified) | 0 | -12 | -4 | -6 | 0 | -14
O=C(c1c[nH]cc1-c1ccccc1)c1cccc2ccccc12 | -1 | 40 | 58* | -1 | -4 | 17
Cc1ccc(Cn2cc(C=O)c(-c3ccc(C)cc3)n2)cc1 | -7 | -25 | -3 | 1 | 3 | 0
CCC(=NCCCN1CCOCC1)c1c(O)n(-c2ccccc2C)c(=O)[nH]c1=O | 0 | 22 | 1 | -2 | · | 4
O=C(c1ccc(C(F)(F)F)cc1)C1CCCN(Cc2ccc(CO)o2)C1 (stereo unspecified) | -3 | -37 | -15 | -5 | 88* | 8
SMILES | Beta cell apopt | Mdm2 MdmX PPI | T cruzi repl | SKKanGAS inh | Lmaj promast | CSC inhib
OC(Cc1ccccc1)(c1ccccc1)C1CN2CCC1CC2 (stereo unspecified) | -14 | 38 | -7 | -1 | 92* | -19
O=C(CCC(=O)N1CC2C[C@@H](C1)Cn1c2cccc1=O)NCCc1ccccc1F | -10 | 12 | -9 | 1 | · | -2
COc1c(C)cc(C(=O)C2CCCN(C3CCOCC3)C2)cc1C (stereo unspecified) | -9 | -24 | 8 | -1 | 97* | 36
Cc1nn(Cc2ccccc2)c(C)c1C(=O)OCC(=O)Nc1cc(S(C)(=O)=O)ccc1Cl | 3 | 3 | 16 | -16 | 0 | -3
CC(C)(C)C(=O)NC1CCSC1=O (stereo unspecified) | -3 | 0 | -8 | -2 | -1 | -2
CCN1C[C@]2(COC)CC[C@H](O)[C@@]34C5C[C@@H]6[C@@H](OC)C[C@@](O)(C5[C@H]6O)[C@](O)([C@@H](OC)C23)[C@@H]14 (stereo partly specified) | 1 | -23 | 18 | -4 | · | 4
CCCCOc1ccc(CCN)cc1Cl | 2 | 6 | 5 | 5 | 89* | 29
O=C(NCCN1CCOCC1)c1ccc(Cl)nc1 | -4 | 29 | -11 | 0 | · | -7
C=C(CO)CC1CC(O)[C@]2(C)OC3CC4OC5C[C@]6(C)O[C@]7(C)CCC8OC9C[C@]%10(C)OC%11C(C)=CC(=O)OC%11CC%10OC9C[C@@H](C)C8OC7CC6O[C@]5(C)C/C=C\C4OC3CC2O1 (stereo partly specified) | 22 | 32 | 11 | 13 | 56* | -11
O=C(NCCCN1CCOCC1)C(Cl)(Cl)Cl | -1 | 4 | -1 | -2 | 53* | -15
COc1ccc(C(=O)C2CCCN(Cc3cnc(C)s3)C2)cc1OC (stereo unspecified) | 1 | -12 | 7 | -19 | 81* | -2
CC1(C)CC(CCNCc2ccc3c(c2)OCO3)(Cc2ccccc2)CCO1 (stereo unspecified) | -7 | 27 | 18 | -1 | 89* | -8
O=C(O)C(Cl)(Cl)Cl | 7 | 4 | 10 | 1 | · | -8
COc1ccc(C(=O)C2CCCN(C3CSCCSC3)C2)cc1OC (stereo unspecified) | -8 | 13 | 30 | -4 | 18 | -3
CCOC(C[n+]1c(-c2ccccc2)cc(C)cc1-c1ccccc1)OCC | 3 | 33 | 50 | 2 | · | 3
Fc1ccc(C2=CCN(C(c3ccc(Cl)cc3)c3nnnn3Cc3ccccc3)CC2)cc1 (stereo unspecified) | -1 | 21 | 38 | -8 | 38 | 2
O=c1c2ccccc2nc(/C=C/c2ccc(O)cc2)n1-c1ccc(O)cc1 | 4 | 27 | 4 | 12 | · | 14
Nc1c(C(=O)NCc2ccco2)c2nc3ccccc3nc2n1Cc1ccc(F)cc1 | -10 | 14 | 43 | 12 | 59* | 19
O=C(O)C1C2c3ccccc3C(c3ccccc32)C1C(=O)Nc1ccccc1 (stereo unspecified) | -1 | 0 | -8 | 12 | 73* | 5
O=C1C2CCN(CC2)C1Cc1ccc(OCc2ccccc2)cc1 (stereo unspecified) | 0 | -30 | 8 | -1 | 100* | 27
Cc1ccc(-c2nc3ccccc3c(=O)n2-c2cccc(O)c2)cc1 | · | 9 | -2 | -5 | -2 | -23
CN1CCCC(C(=O)c2ccccc2)C1 (stereo unspecified) | 6 | 7 | -5 | -11 | -5 | -11
